From the RNAGym collection of RNA variant scans (doi:10.1002/anie.201605470) come the findings set out here.

The labels stand for the following.
B1: Osa-1-4 twister ribozyme (parent)
chain: CCGCCUAACACUGCCAAUGCCGGUCCCAAGCCCGGAUAAAAGUGGAGGGGGCGG

In the data set the parent is B1. The experiment in a line: self-cleavage, relative activity (ratio to wild type); higher = more cleavage; co-transcriptional. Put shortly:
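The 48 positions downstream of the cleavage site in a DNA template for a 54-nucleotide Oryza sativa twister ribozyme carried 97 % wild-type base and 1 % of each other base. After in vitro transcription (2 h, 37 °C) with co-transcriptional self-cleavage, the RNA was reverse-transcribed with a template-switching oligonucleotide, PCR-amplified and deep-sequenced. Relative activity is the fraction cleaved, judged by reads with or without upstream sequence and normalised to wild type.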
Regarding CCGCCUAACACUGACAAUGCCGGUCCCAAGCCCGGAUAAAAGAGGAGGGGGCGG, the self-cleavage is 0.06. CCGCCUAACACUGACAAUGCCGGUCCCAAGCCCGGAUAAAAGCGGAGGGGGCGG: the self-cleavage stood at 0.06. Take CCGCCUAACACUGACAAUGCCGGUCCCAAGCCCGGAUAAAAGGGGAGGGGGCGG: the self-cleavage is 0.07.

Regarding CCGCCUAACACUGACAAUGCCGGCCCCAAGCCCGGAUAAAAGUGGAGGGGGCGG, the self-cleavage is 0.04. CCGCCUAACACUGACAAUGCCGGGCCCAAGCCCGGAUAAAAGUGGAGGGGGCGG: the self-cleavage worked out at 0.02. Then CCGCCUAACACUGACAAUGCCGGACCCAAGCCCGGAUAAAAGUGGAGGGGGCGG, with 0.03. As for CCGCCUAACACUGGCAAUGCCGGUCCCAAGCCCGGAUAAAACUGGAGGGGGCGG, the self-cleavage was found to be 0.06.

For the variant CCGCCUAACACUGGCAAUGCCGGUCCCAAGCCCGGAUAAAAUUGGAGGGGGCGG, the self-cleavage was 0.02. Then CCGCCUAACACUGGCAAUGCCGGUCCCAAGCCCGGAUAAAAAUGGAGGGGGCGG, with 0.09; and CCGCCUAACACCGACAAUGCCGGUCCCAAGCCCGGAUAAAAGUGGAGGGGGCGG, with 0.05; and CCGCCUAACACGGACAAUGCCGGUCCCAAGCCCGGAUAAAAGUGGAGGGGGCGG, with 0.06. The same measure for CCGCCUAACACAGACAAUGCCGGUCCCAAGCCCGGAUAAAAGUGGAGGGGGCGG: 0.08; for CCGCCUAACACUGGCAAUGCCGGUCCCAAACCCGGAUAAAAGUGGAGGGGGCGG: 0.07. The same measure for CCGCCUAACACUGGCAAUGCCGGUCCCAAUCCCGGAUAAAAGUGGAGGGGGCGG: 0.14. Take CCGCCUAACACUGGCAAUGCCGGUCCCAACCCCGGAUAAAAGUGGAGGGGGCGG: the self-cleavage came out at 0.64. Then CCGCCUAACACUGGCAAUGCCGGUCCUAAGCCCGGAUAAAAGUGGAGGGGGCGG, with 0.07.

Turning to CCGCCUAACACUGGCAAUGCCGGUCCGAAGCCCGGAUAAAAGUGGAGGGGGCGG, the self-cleavage amounted to 0.07.

In the case of CCGCCUAACACUGGCAAUGCCGGUCCAAAGCCCGGAUAAAAGUGGAGGGGGCGG, the self-cleavage was determined as 0.03. The same measure for CCGCCUAACACUGGCAAUGCCGGUCCCAAGCCCGGAUAAAAGUGGAGGGGGGGG: 0.13. Turning to CCGCCUAACACUGGCAAUGCCGGUCCCAAGCCCGGAUAAAAGUGGAGGGGGAGG, the self-cleavage amounted to 0.14. Then CCGCCUAACACUGGCAAUGCCGGUCCCAAGCCCGGAUAAAAGUGGAGGGGGUGG, with 0.18; and CCGCCUAACACUGGCAAUGCCGGUCCCAAGCCCGGAUAAAAGUGGAGGAGGCGG, with 0.04; and CCGCCUAACACUGGCAAUGCCGGUCCCAAGCCCGGAUAAAAGUGGAGGGGGCGG, with 0.21.

CCGCCUAACACUGGCAAUGCCGGUCCCAAGCCCCGAUAAAAGUGGAGGGGGCGG: the self-cleavage was determined as 0.09.

As for CCGCCUAACACUGGCAAUGCCGGUCCCAAGCCCUGAUAAAAGUGGAGGGGGCGG, the self-cleavage came out at 0.06. Then CCGCCUAACACUGGCAAUGCCGGUCCCAAGCCCAGAUAAAAGUGGAGGGGGCGG, with 0.13. Then CCGCCUAAAACUGGCAAUGCCGGUCCCAAGCCCGGAUAAAAGUGGAGGGGGCGG, with 0.04. Turning to CCGCCUAAGACUGGCAAUGCCGGUCCCAAGCCCGGAUAAAAGUGGAGGGGGCGG, the self-cleavage is 0.16. In the case of CCGCCUAAUACUGGCAAUGCCGGUCCCAAGCCCGGAUAAAAGUGGAGGGGGCGG, the self-cleavage amounted to 0.08. The same measure for CCGCCUAACACUGACAAUGCCGGUCCCAAGCCCGGAUAAAAGUGGAGGGGGCGC: 0.06; for CCGCCUAACACUGACAAUGCCGGUCCCAAGCCCGGAUAAAAGUGGAGGGGGCGA: 0.1. Then CCGCCUAACACUGACAAUGCCGGUCCCAAGCCCGGAUAAAAGUGGAGGGGGCGU, with 0.22. Then CCGCCUAACACUGGCAAUGCCGGUCCCAAGCCCGGAUAAAAGUGCAGGGGGCGG, with 0.03; and CCGCCUAACACUGGCAAUGCCGGUCCCAAGCCCGGAUAAAAGUGAAGGGGGCGG, with 0.04; and CCGCCUAACACUGGCAAUGCCGGUCCCAAGCCCGGAUAAAAGUGUAGGGGGCGG, with 0.03.

Consider CCGCCUAACACUUGCAAUGCCGGUCCCAAGCCCGGAUAAAAGUGGAGGGGGCGG, for which the self-cleavage is 0.05. In the case of CCGCCUAACACUCGCAAUGCCGGUCCCAAGCCCGGAUAAAAGUGGAGGGGGCGG, the self-cleavage amounted to 0.01. In the case of CCGCCUAACACUAGCAAUGCCGGUCCCAAGCCCGGAUAAAAGUGGAGGGGGCGG, the self-cleavage is 0.07. Regarding CCGCCUAACACUGGCAAUGCGGGUCCCAAGCCCGGAUAAAAGUGGAGGGGGCGG, the self-cleavage is 0.05. For the variant CCGCCUAACACUGGCAAUGCAGGUCCCAAGCCCGGAUAAAAGUGGAGGGGGCGG, the self-cleavage is 0.09. Take CCGCCUAACACUGGCAAUGCUGGUCCCAAGCCCGGAUAAAAGUGGAGGGGGCGG: the self-cleavage was 0.16. The same measure for CCGCCUAACACUGACAAGGCCGGUCCCAAGCCCGGAUAAAAGUGGAGGGGGCGG: 0.11; for CCGCCUAACACUGACAAAGCCGGUCCCAAGCCCGGAUAAAAGUGGAGGGGGCGG: 0.09. The same measure for CCGCCUAACACUGACAACGCCGGUCCCAAGCCCGGAUAAAAGUGGAGGGGGCGG: 0.11; for CCGCCUAACACUGGCAAUGCCGGUCCCAAGCUCGGAUAAAAGUGGAGGGGGCGG: 0.04; for CCGCCUAACACUGGCAAUGCCGGUCCCAAGCGCGGAUAAAAGUGGAGGGGGCGG: 0.08. The same measure for CCGCCUAACACUGGCAAUGCCGGUCCCAAGCACGGAUAAAAGUGGAGGGGGCGG: 0.03; for CCGCCUAACACUGACAAUGCCGGUCCCAAGCCCGGAUAAAAGUGGAGGGGGCUG: 0.05.
